Assay [1] deals with T1, recombinant BodoOBP10 (Bradysia odoriphaga, UniProt A0A2S0X9G4).
T1 sequence (A0A2S0X9G4 20-144): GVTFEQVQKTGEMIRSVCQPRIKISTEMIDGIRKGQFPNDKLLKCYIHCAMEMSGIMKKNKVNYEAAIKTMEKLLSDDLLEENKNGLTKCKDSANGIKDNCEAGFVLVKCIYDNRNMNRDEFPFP
The assay can be described thus: Binding curve of the fluorescence reporter 1-NPN. In outline:
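Recombinant BodoOBP10 was expressed in E. coli BL21(DE3) from pBM30 with 0.5 mM IPTG for 12 h at 28°C. Inclusion bodies were solubilised in 50 mM Tris pH 6.8 with 0.2% Triton X-100 and 6 M guanidine HCl. Protein was Ni-affinity purified and the His tag removed by enterokinase. Protein stock was 2 µM in 20 mM Tris-HCl pH 7.4; 1-NPN stock was 1 mM in methanol. Ex 337 nm, em 350–500 nm, 10-nm slit; triplicate means.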

Assay [2] addresses T1, recombinant BodoOBP10. In words: Competitive fluorescence binding assay with 1-NPN as reporter. The following applies: competitive dissociation constant from IC50, 1-NPN reporter. In outline:
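Refolded, Ni-purified, tag-cleaved BodoOBP10 (2 µM stock, 20 mM Tris-HCl pH 7.4) was titrated with test compounds (1 mM methanol stocks) displacing the 1-NPN reporter. Ex 337 nm, em 350–500 nm. IC50 is the ligand concentration halving initial fluorescence. Ki = [IC50]/(1 + [1-NPN]/K1-NPN), using free 1-NPN and the protein/1-NPN dissociation constant. Triplicate means.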

Assay [3] has as its system male B. odoriphaga. The following applies: ref Li et al. 2008; cited from earlier work.
For assay [4], the system named is antennae of B. odoriphaga adult females. In words: Electroantennogram. Also noted: species or system Bradysia odoriphaga. As to conditions: odorant at 10 μg/μL, adult females 12 h after emergence. In outline:
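30 nL of 6 μg/μL dsOBP10 or dsGFP was injected into one-day-old pupal abdomens; knockdown was checked by RT-qPCR in triplicate. Antennae of females 12 h post-emergence were detached, base on reference and tip on recording glass electrodes. Stimulus was 10 μl of a 10 μg/μL sulfur volatile on filter paper, pipetted after 10 s. Hexane control was given before and after. Ten replicates; one-way ANOVA with Tukey, means ± SE.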

Assay [5] has as its system B. odoriphaga females. As to conditions: ref Yang et al. 2019; cited from earlier work.
Assay [6] concerns antennae of adult B. odoriphaga. The following applies: ref Yang et al. 2019; cited from earlier work.

Several values for one entry are separate records, joined by “and”; a condition that tells them apart may be missing. Equal entries are not always repeated.

`c1ccc(Nc2cccc3ccccc23)cc1` [1-NPN, N-phenyl-1-naphthylamine]: the Ki in assay [1] was determined as 780 nM.

In the case of `CCCCCCCCCCCCCCCCC` [n- Heptadecane, n-Heptadecane], in assay [2], the Ki is over 50 µM. Besides, in assay [3], the “behavioral responses in male B. odoriphaga” value is listed as “can lead to behavioral responses”.

Consider `C=CCSSCC=C` [Diallyl disulfide], for which the “EAG response in dsOBP10-injected insects compared with control (dsGFP-injected)” value was “significantly reduced” in assay [4] and “reduced” in assay [4] (listed as diallyl disulﬁde). The female oviposition result in assay [5] is reported as “stimulate female oviposition”. Also, the “EAG responses / antennal preference of B. odoriphaga adults” value in assay [6] is “stimulate the EAG responses”. In assay [2], the Ki is 8.01 µM and < 10 µM.

Values taken from paper PMC9894006 (Journal of Insect Science, 2023).
